Legend:
Type in all cases: cell-based
Adenosine receptor A3 = target: T1, Adenosine receptor A3 (Homo sapiens, UniProt P0DMS8); assay: Displacement of [3H]MRE3008F20 from human adenosine A3 receptor expressed in CHO cells
T1 sequence (P0DMS8 whole entry): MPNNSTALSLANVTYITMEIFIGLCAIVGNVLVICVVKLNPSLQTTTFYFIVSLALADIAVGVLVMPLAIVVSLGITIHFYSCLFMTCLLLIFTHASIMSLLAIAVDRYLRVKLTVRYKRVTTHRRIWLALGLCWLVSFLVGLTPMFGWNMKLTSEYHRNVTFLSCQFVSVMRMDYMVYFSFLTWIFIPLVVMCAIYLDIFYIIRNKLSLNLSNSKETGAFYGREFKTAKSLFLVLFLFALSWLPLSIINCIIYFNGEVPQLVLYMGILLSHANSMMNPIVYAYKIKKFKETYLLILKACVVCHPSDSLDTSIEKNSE
Method in brief: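 Membranes (50 µg protein/assay) in 50 mM Tris-HCl, 10 mM MgCl2, 1 mM EDTA, pH 7.4, incubated 120 min at 4 °C with [³H]MRE3008F20 and at least 6–8 ligand concentrations. Nonspecific binding defined with 1 µM MRE 3008F20. Glass fiber filtration and counting. Ki via Cheng-Prusoff; n = 3–6.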

Adenosine receptor A2b = target: T2, Adenosine receptor A2b (Homo sapiens, UniProt P29275); assay: Displacement of [3H]MRE2029F20 from human adenosine A2B receptor expressed in HEK293 cells
T2 sequence (P29275 whole entry): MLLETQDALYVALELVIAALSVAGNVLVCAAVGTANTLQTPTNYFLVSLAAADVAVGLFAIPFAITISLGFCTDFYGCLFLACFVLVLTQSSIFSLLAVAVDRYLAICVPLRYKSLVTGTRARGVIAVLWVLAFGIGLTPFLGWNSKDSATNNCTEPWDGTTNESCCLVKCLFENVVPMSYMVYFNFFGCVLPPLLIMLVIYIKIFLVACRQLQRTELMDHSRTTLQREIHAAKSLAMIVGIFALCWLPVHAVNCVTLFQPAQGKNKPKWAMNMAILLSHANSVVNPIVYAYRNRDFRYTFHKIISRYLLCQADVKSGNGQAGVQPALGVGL
Method in brief: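 Membranes (50 µg protein/assay) in 50 mM Tris-HCl, 10 mM MgCl2, 1 mM EDTA, pH 7.4, incubated 120 min at 4 °C with [³H]MRE2029F20 and at least 6–8 compound concentrations. Nonspecific binding defined with 1 µM MRE 2029F20. GF/B filtration, scintillation counting. Ki via Cheng-Prusoff; n = 3–6.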

Adenosine receptor A1 = target: T3, Adenosine receptor A1 (Homo sapiens, UniProt P30542); assay: Displacement of [3H]DPCPX from human adenosine A1 receptor expressed in CHO cells
T3 sequence (P30542 whole entry): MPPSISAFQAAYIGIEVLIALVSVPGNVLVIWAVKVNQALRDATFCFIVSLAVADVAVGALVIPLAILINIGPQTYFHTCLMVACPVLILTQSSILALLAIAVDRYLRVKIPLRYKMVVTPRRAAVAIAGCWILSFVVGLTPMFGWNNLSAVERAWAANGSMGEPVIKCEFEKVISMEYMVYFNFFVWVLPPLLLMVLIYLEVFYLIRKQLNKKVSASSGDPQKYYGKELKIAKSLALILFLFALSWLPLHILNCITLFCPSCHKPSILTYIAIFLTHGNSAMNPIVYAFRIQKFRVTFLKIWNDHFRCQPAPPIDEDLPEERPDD

Adenosine receptor A2a = Adenosine receptor A2a (Homo sapiens, UniProt P29274); assay: Displacement of [3H]ZM-241385 from human adenosine A2A receptor expressed in CHO cells
Chain of Adenosine receptor A2a (P29274 whole entry): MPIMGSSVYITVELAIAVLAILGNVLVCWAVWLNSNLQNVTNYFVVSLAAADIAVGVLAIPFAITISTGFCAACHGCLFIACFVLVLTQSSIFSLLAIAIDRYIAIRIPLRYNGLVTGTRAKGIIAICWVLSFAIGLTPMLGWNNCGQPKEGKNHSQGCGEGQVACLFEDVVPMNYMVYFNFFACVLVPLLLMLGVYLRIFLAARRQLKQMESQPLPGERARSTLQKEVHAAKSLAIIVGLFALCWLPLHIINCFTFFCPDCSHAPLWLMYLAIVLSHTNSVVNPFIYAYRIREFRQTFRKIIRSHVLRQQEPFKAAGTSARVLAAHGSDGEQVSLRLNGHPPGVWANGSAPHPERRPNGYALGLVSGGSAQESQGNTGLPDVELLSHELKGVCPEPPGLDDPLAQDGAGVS
Method in brief: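 Membranes (50 µg protein/assay) in 50 mM Tris-HCl, 10 mM MgCl2, pH 7.4, incubated 60 min at 4 °C with [³H]ZM241385 and at least 6–8 concentrations of compound. Nonspecific binding defined with 1 µM ZM 241385. GF/B filtration and counting. Ki by Cheng-Prusoff; n = 3–6.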

CCCn1c(=O)c2[nH]c(-c3cc(C)n(CC(=O)Nc4cccc(Cl)c4)n3)nc2n(CCC)c1=O
Ki (Adenosine receptor A3): > 1 µM

CCCn1c(=O)c2[nH]c(-c3cc(C)n(CC(=O)Nc4ccc(F)cc4)n3)nc2n(CCC)c1=O
Ki (Adenosine receptor A3): > 1 µM

CCCn1c(=O)c2[nH]c(-c3nn(CC(=O)Nc4ccc(Cl)cc4)c(C)c3I)nc2n(CCC)c1=O
Ki (Adenosine receptor A3): > 1 µM | Ki (Adenosine receptor A2b): > 1 µM

CCCn1c(=O)c2[nH]c(-c3cc(C)n(CC(=O)Nc4cccc(OC)c4)n3)nc2n(CCC)c1=O
Ki (Adenosine receptor A3): > 1 µM

CCCn1c(=O)c2[nH]c(-c3cc(C)n(CC(=O)Nc4ccc(OC)c(OC)c4)n3)nc2n(CCC)c1=O
Ki (Adenosine receptor A3): > 1 µM

CCCn1c(=O)c2[nH]c(-c3ccn(CC(=O)Nc4ccc(Cl)cc4)n3)nc2n(CCC)c1=O
Ki (Adenosine receptor A3): > 1 µM

CCCn1c(=O)c2[nH]c(-c3nn(CC(=O)Nc4ccc(Cl)cc4)c(C)c3Br)nc2n(CCC)c1=O
Ki (Adenosine receptor A3): > 1 µM

CCCn1c(=O)c2[nH]c(-c3cc(C)n(CC(=O)Nc4ccc(C)c(C)c4)n3)nc2n(CCC)c1=O
Ki (Adenosine receptor A3): > 1 µM

CCCn1c(=O)c2[nH]c(-c3cc(C)n(CC(=O)Nc4ccc(OC)cc4)n3)nc2n(CCC)c1=O
Ki (Adenosine receptor A3): > 1 µM

CCCn1c(=O)c2[nH]c(-c3cc(C)n(CC(=O)Nc4ccc(Br)cc4)n3)nc2n(CCC)c1=O
Ki (Adenosine receptor A3): > 1 µM | Ki (Adenosine receptor A1): > 1 µM | Ki (Adenosine receptor A2a): > 1 µM

CCCn1c(=O)c2[nH]c(-c3cc(C)n(CC(=O)Nc4cccc5ccccc45)n3)nc2n(CCC)c1=O
Ki (Adenosine receptor A3): > 1 µM | Ki (Adenosine receptor A2b): > 1 µM

CCCn1c(=O)c2[nH]c(-c3cc(C)n(CC(=O)Nc4ccc(Cl)cc4)n3)nc2n(CCC)c1=O
Ki (Adenosine receptor A3): > 1 µM | Ki (Adenosine receptor A1): > 1 µM | Ki (Adenosine receptor A2a): > 1 µM

CCCn1c(=O)c2[nH]c(-c3cc(CC)n(CC(=O)Nc4ccc(Cl)cc4)n3)nc2n(CCC)c1=O
Ki (Adenosine receptor A3): > 1 µM | Ki (Adenosine receptor A2b): > 1 µM

CCCn1c(=O)c2[nH]c(-c3cc(C)n(CC(=O)Nc4ccc(N(C)C)cc4)n3)nc2n(CCC)c1=O
Ki (Adenosine receptor A3): > 1 µM | Ki (Adenosine receptor A2b): > 1 µM

CCCn1c(=O)c2[nH]c(-c3cc(C)n(CC(=O)Nc4ccccc4)n3)nc2n(CCC)c1=O
Ki (Adenosine receptor A3): > 1 µM

CCCn1c(=O)c2[nH]c(-c3nn(CC(=O)Nc4ccc(Cl)cc4)c(C)c3Cl)nc2n(CCC)c1=O
Ki (Adenosine receptor A3): > 1 µM

CCCn1c(=O)c2[nH]c(-c3cc(C)n(CC(=O)Nc4ccc(C)cc4)n3)nc2n(CCC)c1=O
Ki (Adenosine receptor A3): > 1 µM

CCCn1c(=O)c2[nH]c(-c3cc(OCC(=O)Nc4ccc(OC)c(OC)c4)nn3C)nc2n(CCC)c1=O
Ki (Adenosine receptor A3): > 1 µM | Ki (Adenosine receptor A1): > 1 µM | Ki (Adenosine receptor A2a): > 1 µM

CCCn1c(=O)c2[nH]c(-c3cc(C)n(CC(=O)Nc4ccc(I)cc4)n3)nc2n(CCC)c1=O
Ki (Adenosine receptor A3): > 1 µM

CCCn1c(=O)c2[nH]c(-c3cc(C)n(CC(=O)Nc4ccc(Cl)c(Cl)c4)n3)nc2n(CCC)c1=O
Ki (Adenosine receptor A3): > 1 µM

Reference: ChEMBL document CHEMBL1144025, “1,3-Dipropyl-8-(1-phenylacetamide-1H-pyrazol-3-yl)-xanthine derivatives as highly potent and selective human A(2B) adenosine receptor antagonists” (Bioorg Med Chem, 2008)
